In ChEMBL document CHEMBL1671828 (ACS Med Chem Lett, 2011):
Activity calls are given as the source filed them. No cut-off for these calls is given here.

Tests used:
Mus musculus = test: Increase in horizontal locomotor activity in mouse measured after 30 mins post 4 hrs drug administration; format: functional, organism-based
Outline: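 Mice; horizontal locomotor activity counts per min recorded over the first 30 min of each of the 4 h after drug injection. Several doses (mg/kg) were tested to give dose-effect curves. Each point is the average of six mice.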

[1] = molecular target: Transporter (Rattus norvegicus) (UniProt Q63380); test: Displacement of [3H]nisoxetine from NET in Sprague-Dawley rat brain membranes at 10 uM; format: cell membranes; conditions: Membrane
Sequence of Transporter (Rattus norvegicus) (Q63380 as listed by the source): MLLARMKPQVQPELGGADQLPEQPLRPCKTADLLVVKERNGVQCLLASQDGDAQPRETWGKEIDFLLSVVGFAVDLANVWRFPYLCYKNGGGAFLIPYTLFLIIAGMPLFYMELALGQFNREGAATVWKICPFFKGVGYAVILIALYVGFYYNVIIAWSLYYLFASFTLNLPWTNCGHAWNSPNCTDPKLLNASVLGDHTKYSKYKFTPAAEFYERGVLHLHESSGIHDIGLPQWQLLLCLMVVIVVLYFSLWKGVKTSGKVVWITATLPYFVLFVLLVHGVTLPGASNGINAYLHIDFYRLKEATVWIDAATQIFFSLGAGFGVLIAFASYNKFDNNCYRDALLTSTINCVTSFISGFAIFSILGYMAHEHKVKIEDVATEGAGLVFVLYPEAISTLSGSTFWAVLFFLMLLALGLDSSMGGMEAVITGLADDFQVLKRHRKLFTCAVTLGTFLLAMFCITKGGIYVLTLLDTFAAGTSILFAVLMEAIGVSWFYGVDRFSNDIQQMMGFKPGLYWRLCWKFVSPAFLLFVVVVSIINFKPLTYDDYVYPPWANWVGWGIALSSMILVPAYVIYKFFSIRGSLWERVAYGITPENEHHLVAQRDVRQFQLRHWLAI

[2] = molecular target: Sodium-dependent serotonin transporter (Rattus norvegicus, UniProt P31652); test: Displacement of [3H]citalopram from SERT in Sprague-Dawley rat brain membranes; format: cell membranes, Membrane
Sequence of Sodium-dependent serotonin transporter (P31652 whole entry): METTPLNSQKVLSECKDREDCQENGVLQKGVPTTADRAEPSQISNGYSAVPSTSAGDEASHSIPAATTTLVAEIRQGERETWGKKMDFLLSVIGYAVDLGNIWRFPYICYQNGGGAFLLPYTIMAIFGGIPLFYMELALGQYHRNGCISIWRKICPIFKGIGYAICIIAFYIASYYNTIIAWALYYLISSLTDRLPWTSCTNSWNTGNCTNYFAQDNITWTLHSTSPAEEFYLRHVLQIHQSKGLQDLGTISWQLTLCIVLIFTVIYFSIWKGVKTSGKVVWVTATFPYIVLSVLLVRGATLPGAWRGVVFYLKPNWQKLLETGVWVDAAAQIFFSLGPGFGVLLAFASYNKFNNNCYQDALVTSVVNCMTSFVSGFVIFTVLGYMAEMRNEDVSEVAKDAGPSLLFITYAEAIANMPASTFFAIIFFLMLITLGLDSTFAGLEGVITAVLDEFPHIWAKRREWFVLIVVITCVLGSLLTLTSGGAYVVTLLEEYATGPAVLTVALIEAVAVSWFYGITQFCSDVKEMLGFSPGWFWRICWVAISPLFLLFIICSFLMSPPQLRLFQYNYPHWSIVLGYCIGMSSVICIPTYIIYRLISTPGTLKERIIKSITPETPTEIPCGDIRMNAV

[3] = molecular target: Sodium-dependent dopamine transporter (Rattus norvegicus, UniProt P23977); format: cell membranes, Sprague-Dawley, Brain, Membrane
Sequence of Sodium-dependent dopamine transporter (P23977 whole entry): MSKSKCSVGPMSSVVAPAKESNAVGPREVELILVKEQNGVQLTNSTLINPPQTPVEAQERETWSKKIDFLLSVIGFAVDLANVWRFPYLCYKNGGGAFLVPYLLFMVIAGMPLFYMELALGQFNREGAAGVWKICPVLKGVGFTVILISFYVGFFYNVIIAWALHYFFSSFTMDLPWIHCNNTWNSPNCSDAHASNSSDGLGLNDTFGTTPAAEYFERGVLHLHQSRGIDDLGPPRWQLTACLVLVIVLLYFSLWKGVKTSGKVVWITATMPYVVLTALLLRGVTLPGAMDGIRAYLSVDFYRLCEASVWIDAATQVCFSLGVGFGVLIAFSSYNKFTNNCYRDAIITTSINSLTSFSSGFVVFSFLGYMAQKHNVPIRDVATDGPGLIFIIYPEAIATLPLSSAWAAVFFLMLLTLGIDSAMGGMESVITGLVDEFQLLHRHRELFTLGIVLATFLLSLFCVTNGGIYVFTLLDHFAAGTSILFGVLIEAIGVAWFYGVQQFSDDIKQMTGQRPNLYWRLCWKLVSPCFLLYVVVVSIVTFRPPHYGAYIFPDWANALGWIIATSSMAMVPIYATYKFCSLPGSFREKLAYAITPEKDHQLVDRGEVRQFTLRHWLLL

Transporter = Transporter (Rattus norvegicus, UniProt Q63380); test: Displacement of [3H]nisoxetine from NET in Sprague-Dawley rat brain membranes; format: cell membranes, Membrane
Sequence of Transporter (Q63380 whole entry): as the sequence (Q63380 as listed by the source) above

[4] = molecular target: Sodium-dependent dopamine transporter (Rattus norvegicus) (UniProt P23977); test: Inhibition of [3H]dopamine uptake at DAT in Sprague-Dawley rat brain membranes at 10 uM; format: cell membranes; conditions: Membrane
Sequence of Sodium-dependent dopamine transporter (Rattus norvegicus) (P23977 whole entry): as the sequence (P23977 whole entry) above

[5] = molecular target: Sodium-dependent serotonin transporter (Rattus norvegicus) (UniProt P31652); test: Displacement of [3H]citalopram from SERT in Sprague-Dawley rat brain membranes at 10 uM; format: cell membranes; conditions: Membrane
Sequence of Sodium-dependent serotonin transporter (Rattus norvegicus) (P31652 whole entry): as the sequence (P31652 whole entry) above

SMILES | Activity (Mus musculus) | inhibition [1] | Ki [2] [µM] | Ki [3] [µM] | Ki (Transporter) [µM] | inhibition [4] | inhibition [5]
NC(=O)C[S+]([O-])C(c1ccc(Cl)cc1)c1ccc(Cl)cc1 (racemic) | Dose-dependent effect | inactive | 39 |  |  |  | 
CN(C)C(=O)CSC(c1ccc(F)cc1)c1ccc(F)cc1 |  | inactive | 25.9 | 9.51 |  |  | 
NC(=O)CSC(c1ccc(Cl)cc1)c1ccc(Cl)cc1 |  |  | 12.7 | 2.23 |  |  | 
CN(C)C(=O)CSC(c1ccc(Br)cc1)c1ccc(Br)cc1 |  |  | 3.21 | 2.45 | 19.2 |  | 
CN(C)C(=O)C[S+]([O-])C(c1ccc(F)cc1)c1ccc(F)cc1 (racemic) |  | inactive | 16.2 |  |  | inactive | 
CN(C)C(=O)C[S+]([O-])C(c1ccc(Br)cc1)c1ccc(Br)cc1 (racemic) |  | inactive | 14.2 | 21.3 |  |  | 
[O-][S+](CCN1CCOCC1)C(c1ccccc1)c1ccccc1 (racemic) |  | inactive |  |  |  | inactive | inactive
NC(=O)C[S@@+]([O-])C(c1ccccc1)c1ccccc1 | Dose-dependent effect | inactive |  |  |  |  | inactive
CN(C)CC[S+]([O-])C(c1ccc(Cl)cc1)c1ccc(Cl)cc1 (racemic) |  |  | 0.406 | 2.89 | 36.2 |  | 
CNC(=O)C[S+]([O-])C(c1ccc(Br)cc1)c1ccc(Br)cc1 (racemic) |  | inactive | 33.2 | 1.65 |  |  | 
NC(=O)CSC(c1ccc(F)cc1)c1ccc(F)cc1 |  | inactive |  | 1.57 |  |  | inactive
CNC(=O)C[S+]([O-])C(c1ccc(Cl)cc1)c1ccc(Cl)cc1 (racemic) |  | inactive |  | 2.44 |  |  | inactive
CN(C)C(=O)CSC(c1ccccc1)c1ccccc1 |  | inactive |  | 16.5 |  |  | inactive
NC(=O)C[S+]([O-])C(c1ccc(Br)cc1)c1ccc(Br)cc1 (racemic) |  | inactive | 10.6 | 0.6 |  |  | 
NC(=O)C[S+]([O-])C(c1ccccc1)c1ccccc1 (racemic) | Dose-dependent effect | inactive |  |  |  |  | inactive
NC(=O)C[S+]([O-])C(c1ccc(F)cc1)c1ccc(F)cc1 (racemic) |  | inactive |  | 2.19 |  |  | inactive
CN(C)C(=O)C[S+]([O-])C(c1ccc(Cl)cc1)c1ccc(Cl)cc1 (racemic) |  | inactive | 22.3 | 34.6 |  |  | 
CN(C)CC[S+]([O-])C(c1ccccc1)c1ccccc1 (racemic) |  | inactive | 45.8 |  |  | inactive | 
NC(=O)CSC(c1ccc(Br)cc1)c1ccc(Br)cc1 |  |  | 2.2 | 1.93 | 77.7 |  | 
CN(C)C(=O)CSC(c1ccc(Cl)cc1)c1ccc(Cl)cc1 |  |  | 5.98 | 4.51 | 42.5 |  | 
NC(=O)C[S@+]([O-])C(c1ccccc1)c1ccccc1 | Dose-dependent effect | inactive |  |  |  |  | inactive
O=C(C[S+]([O-])C(c1ccccc1)c1ccccc1)NCCCc1ccccc1 (racemic) |  | inactive |  | 2.66 |  |  | inactive
CN(C)C(=O)C[S+]([O-])C(c1ccccc1)c1ccccc1 (racemic) |  | inactive |  |  |  | inactive | inactive
